Where no end group is shown, it is not given here.
Key:
[1] = system: all the microorganisms that we examined; assay: Antimicrobial assays, summary over all microorganisms examined; type: cell-based
How it was run: (§1)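 Each organism was grown in Mueller-Hinton broth, and 10^5 CFU/mL were exposed to test compound at 1–512 μM in two-fold dilutions. Plates were incubated at 37 °C in humidified air for 16–24 h. For MBC, 20 µL from each well was plated on Mueller-Hinton agar. MBC was the lowest concentration giving no colonies.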

C. albicans (NCTC 1467) = assay: Antimicrobial assay; type: cell-based
How it was run: as §1

[2] = system: methicillin-resistant S. aureus (MRSA; ATCC 12493); assay: Antimicrobial assay; type: cell-based
How it was run: as §1

[3] = system: five diverse human cancer cell lines; assay: MTT anti-cancer assay, summary over five cancer cell lines; type: cell-based; conditions: read-out: IC50s over the cancer cell lines
How it was run: (§2)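 Cells were seeded at 5000/well, grown 24 h at 37 °C in 5% CO2, then serum-starved for 6 h. Test compound at ten-fold concentrations from 10^-4 to 10^-9 M in serum-free medium was added for 24 h. MTT (5 mg/ml solution) was added for 4–6 h, formazan was dissolved in DMSO and OD was read at 550 nm. IC50 came from normalised curves; three independent experiments, mean ± s.d.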

[4] = system: human glioblastoma astrocytoma U251MG; assay: MTT anti-cancer assay; type: cell-based; conditions: U251-MG, 24 h
How it was run: as §2

E. faecalis (NCTC 12697) = assay: Antimicrobial assay; type: cell-based
How it was run: as §1

melanocyte MDA-MB-435S = assay: MTT anti-cancer assay; type: cell-based, human; conditions: MBD-MB-435S, 24 h
How it was run: as §2

[5] = system: normal human microvessel endothelial cells HMEC-1; assay: MTT assay on normal cells; type: cell-based
How it was run: as §2

[6] = system: non-small cell lung cancer H157; assay: MTT anti-cancer assay; type: cell-based, human; conditions: H157, 24 h
How it was run: as §2

Haemolysis assay = type: cell-based; conditions: horse erythrocytes, 2% suspension
How it was run: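 A 2% horse erythrocyte suspension in PBS was incubated with test compound at 1–512 μM for 2 h at 37 °C, with PBS and 1% Triton X-100 as controls. After centrifugation at 900× g for 5 min, supernatant absorbance was read at 550 nm. HC50 was calculated from normalised curves.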

S. aureus (NCTC 10788) = assay: Antimicrobial assay; type: cell-based
How it was run: as §1

S. aureus biofilm = type: cell-based
Circular dichroism = type: physicochemical; conditions: 100 µM peptide, 20 °C
How it was run: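 Test compound at 100 µM was dissolved in 10 mM ammonium acetate or in 50% TFE (v/v in 10 mM ammonium acetate) and read in a 1-mm cuvette. Spectra covered 190–260 nm at 20 °C, with three accumulations, 200 nm/min scan speed, 1 nm bandwidth and 0.5 nm data pitch. % α-helix was estimated by K2D on DichroWeb.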

P. aeruginosa biofilm = type: cell-based
[7] = system: P. aeruginosa (ATCC 27853); assay: Antimicrobial assay; type: cell-based
How it was run: as §1

E. coli (NCTC 10418) = assay: Antimicrobial assay; type: cell-based
How it was run: as §1

[8] = system: biofilm formation by S. aureus and P. aeruginosa; type: cell-based
[9] = system: human breast cancer MCF-7; assay: MTT anti-cancer assay; type: cell-based; conditions: MCF-7, 24 h
How it was run: as §2

[10] = system: human prostate carcinoma PC-3; assay: MTT anti-cancer assay; type: cell-based; conditions: PC-3, 24 h
How it was run: as §2

Stability in serum = type: in vitro ADME; conditions: 10% FBS in RPMI-1640, 37 °C
How it was run: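 Test compound at 50 μM was incubated in RPMI-1640 with 10% FBS at 37 °C for 24 h. Every 4 h, an aliquot was mixed with two volumes of 96% ethanol, held at 4 °C for 15 min and spun at 18,000× g for 2 min. Supernatants were analysed by RP-HPLC and MALDI-TOF. % remaining was the peak area relative to a serum-free stock; three independent experiments, mean ± s.d.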

RKKRRQRRRLNLKALLAVAKKIL-NH2 [tMP-C]
MIC and MBC values [1]: at most 16 µM
MBC (C. albicans (NCTC 1467)): 2 µM
MIC (C. albicans (NCTC 1467)): 2 µM
MBC [2]: 8 µM
MIC [2]: 4 µM
IC50 [3]: < 4 µM
IC50 [4]: 3.36 µM
MBC (E. faecalis (NCTC 12697)): 16 µM
MIC (E. faecalis (NCTC 12697)): 8 µM
IC50 (melanocyte MDA-MB-435S): 3.86 µM
inhibitory effect ([5]; HMEC-1, concentration of 10 µM): 60%
IC50 ([5]; HMEC-1 normal cells, 24 h, MTT): 9.18 µM
IC50 [6]: 2790 nM
HC50 at 2 h (Haemolysis assay): 77.9 µM
MBC (S. aureus (NCTC 10788)): 4 µM
MIC (S. aureus (NCTC 10788)): 4 µM
MBIC (S. aureus biofilm; S. aureus biofilm formation): 32 µM
MBEC (S. aureus biofilm; S. aureus existing biofilm): 256 µM
% α-helix 10 mM NH4AC (Circular dichroism; 10 mM NH4AC buffer): 9%
% α-helix 50% TFE (v/v) (Circular dichroism; 50% TFE in 10 mM NH4AC): 28%
MBIC (P. aeruginosa biofilm; P. aeruginosa biofilm formation): 8 µM
MBEC (P. aeruginosa biofilm; P. aeruginosa existing biofilm): 128 µM
MBC [7]: 4 µM
MIC [7]: 4 µM
MBC (E. coli (NCTC 10418)): 2 µM
MIC (E. coli (NCTC 10418)): 2 µM
maximum MBIC [8]: 32 µM
IC50 [9]: 3.7 µM
IC50 [10]: 3.86 µM
serum stability (in words) (Stability in serum): poor serum stability

Reference: article PMC6001651 (International Journal of Biological Sciences, 2018)
